Source: PubChem
Only a sample is shown.
PGC1a acetyl up = compounds raising PGC1a acetylation signal, primary screen, PGC1a modulator project, cell-based, U2OS, AlphaScreen, signal-increasing mode; overnight; activation, % at 15.6 µM; 350,000 tested, 0.21% active; AID 651723, 2012;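 active = every replicate reaching activation of at least 50%, whatever the mean replicate activation; inconclusive = replicates that disagree or another doubt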;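 note: hits raise the AlphaScreen acetylation signal above neutral controls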
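Incubation: overnight compound treatment, 37 °C. System: U2OS cells transduced with flag-tagged PGC1a and GCN5 acetyltransferase. Detection: AlphaScreen lysate read. Compound: single-point compound dosing.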
Hep G6PC suppr = suppressors of forskolin-stimulated G6PC mRNA, dose response, PGC-1a acetylation activator project, cell-based, hepatocytes, RT-qPCR, cherry-picked samples. 240 tested, under 10 active. G6PC suppression (normalized activity, % of positive control; higher = more suppression), % at 26 µM. shares compounds with PGC1a acetyl up. primary mouse hepatocytes;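 active = dose curves showing G6PC suppression whose half-maximal dose is at most twice the top valid dose; inconclusive = flat curves with moderate negative activity, or unreliable fits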;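 note: G6PC expression relative to GAPDH housekeeping gene as delta delta Ct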
PCK1 hep suppr = suppression of PCK1 mRNA in primary hepatocytes, dose response, PGC-1a acetylation activator project, cell-based, primary mouse hepatocytes, RT-qPCR, cherry-pick; shares compounds with PGC1a acetyl up; forskolin-stimulated; PCK1 expression decrease, unspecified at 26 µM; 230 tested, under 10 active; AID 743465, 2014;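 active = compounds lowering PCK1 expression whose fitted half-maximal concentration is at most twice the top tested dose; inconclusive = flat fit with moderate opposite-direction effect, or poor fit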;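 note: higher delta delta Ct means lower PCK1 expression so positive values indicate hits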
Hep PGC-1a down = suppression of PGC-1a mRNA in primary hepatocytes, dose response, PGC-1a acetylation activator project, cell-based, primary mouse hepatocytes, RT-qPCR, cherry-pick; shares compounds with PGC1a acetyl up; PGC-1a mRNA qPCR, forskolin; top dose 26 µM; max activity (PGC-1a expression decrease), %; 240 tested, under 10 active; AID 743467, 2014;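 active = compound lowering PGC-1a expression with fitted half-maximal concentration at most twice its top tested dose; inconclusive = flat curve with moderate opposite-direction effect, or poor fit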
Each line names hits and unclear results; the compound was inactive in the other large screens (follow-up assays come after a bar, where shown).

N#Cc1c(N)c(C(=O)c2ccccc2)n2ccccc12	none
Cc1ccc(C)c(N2CCN(C(=O)CCCOc3cc(=O)n(C)c4ccccc34)CC2)c1	PGC1a acetyl up 128
Cc1c(C(=O)OCC(=O)c2c(N)n(CC(C)C)c(=O)n(C)c2=O)oc2ccccc12	PGC1a acetyl up 64 | Hep G6PC suppr inactive | PCK1 hep suppr inactive | Hep PGC-1a down inactive
O=S(=O)(NCCSc1ccc(Cl)cc1)c1ccc(F)cc1	none
O=C(CN1C(=O)C2C3CC(C(Br)C3Br)C2C1=O)OCC(=O)c1cccc([N+](=O)[O-])c1 (configuration not stated)	none
O=C(C1CCC1)N1CCN(S(=O)(=O)c2ccccc2)CC1	PGC1a acetyl up inconclusive | Hep G6PC suppr inactive | PCK1 hep suppr inactive | Hep PGC-1a down inactive
CCOC(=O)C1CCCN(C(=O)CSc2ccc(Br)cc2)C1 (configuration not stated)	none
C[C@@H]1CN([C@@H](C)CO)C(=O)Cc2cc(NC(=O)Cc3ccccc3)ccc2O[C@H]1CN(C)C(=O)Nc1ccccc1	none | Hep G6PC suppr inactive | PCK1 hep suppr inactive | Hep PGC-1a down inactive
O=C(NCc1cccs1)C1Cc2c(-c3ccc(Cl)cc3)ccnc2O1 (configuration not stated)	PGC1a acetyl up 101 | Hep G6PC suppr inactive | PCK1 hep suppr inactive | Hep PGC-1a down inactive
CCOC(=O)CSc1nnc(-c2ccc(OC)cc2)n1CC	PGC1a acetyl up 100
COC(=O)Cn1ccc(-c2ccc(Cl)cc2)c(C#N)c1=O	none
Cc1ccc(NC(=O)CCC(=O)N/N=C/c2ccc([N+](=O)[O-])o2)cc1C	PGC1a acetyl up 126
C[C@@H]1CN([C@@H](C)CO)C(=O)CCCn2nncc2CO[C@H]1CN(C)S(=O)(=O)c1ccc(Cl)cc1	none
CC1CN(c2oc(-c3cccs3)nc2C#N)CC(C)O1 (configuration not stated)	none
Cc1ccc2[nH]cc(C(=O)CN3CCN(c4ccccc4F)CC3)c2c1	none | Hep G6PC suppr inactive | PCK1 hep suppr inactive | Hep PGC-1a down inactive
Cc1ccc2oc(-c3ccc(NC(=O)c4cccnc4)cc3)nc2c1	PGC1a acetyl up 73 | Hep G6PC suppr inactive | PCK1 hep suppr inactive | Hep PGC-1a down inactive
Cc1ccc2c(Cl)cc(Cl)c(OCc3c(C)noc3C)c2n1	none
CCSc1nnc(NC(=O)CSC2=NCCS2)s1	none
CC(NCc1cccs1)C(=O)NC1CCCCC1 (configuration not stated)	none
Cc1ccc(C(=O)N2CCN(c3ccc(NC(=O)c4ccc(Br)o4)cc3)CC2)cc1	PGC1a acetyl up inconclusive | Hep G6PC suppr inactive | PCK1 hep suppr inactive | Hep PGC-1a down inactive
O=C(CCSc1nnc(-c2ccc(O)cc2)o1)N1CCOCC1	none
CCN1CCN(Cc2ccc(NC(=O)c3ccc(C)c(NC(=O)c4c[nH]c5cc(C(F)(F)F)ccc5c4=O)c3)cc2C(F)(F)F)CC1	none
NC(=O)C1CCCc2c1[nH]c1ccc(Cl)cc21 (configuration not stated)	none (no result: PGC1a acetyl up) | Hep G6PC suppr inactive | PCK1 hep suppr inactive | Hep PGC-1a down inactive
O=C(NCc1cccnc1)C1CC(=O)N(C2CCCCC2)C1 (configuration not stated)	none
OC(c1ccc(Cl)cc1Cl)C(Cc1cccnc1)n1cncn1 (configuration not stated)	PGC1a acetyl up 59
COc1ccc(NC(=O)/C(Cl)=C(/Cl)S(=O)Cc2ccccc2)cn1 (configuration not stated)	none
C[C@@H]1CN([C@@H](C)CO)C(=O)c2cccc(NC(=O)C3CCCCC3)c2O[C@@H]1CN(C)CC1CCCCC1	none
Cn1nc([N+](=O)[O-])nc1S(C)(=O)=O	PGC1a acetyl up 95.0
Cc1noc(C)c1NC(=O)Nc1cccc2c1O[C@H](CN(C)Cc1ccc(Oc3ccccc3)cc1)[C@H](C)CN([C@@H](C)CO)C2=O	none
CCCc1cc2c(cc1N(C)S(=O)(=O)c1ccccc1)OCO2	PGC1a acetyl up inconclusive | Hep G6PC suppr inactive | PCK1 hep suppr inactive | Hep PGC-1a down inactive
Cc1c(NC(=O)COC(=O)c2ccccc2O)c(=O)n(-c2ccccc2)n1C	none
Cn1nc(-c2ccccn2)nc2c(=O)n(C)c(=O)nc1-2	none
CCOC(=O)C1CCN(Cc2ccc(O)c3ncccc23)CC1	PGC1a acetyl up 61.4
CC(C)n1c(=S)[nH]c2cc(Cl)ccc21	none
O=C(OCn1ncc(Br)c(Br)c1=O)c1ccc(F)cc1	none
Cc1noc(C)c1S(=O)(=O)Nc1ccc2c(c1)C(=O)N([C@H](C)CO)C[C@@H](C)[C@@H](CN(C)S(=O)(=O)c1cccs1)OCCCC[C@H](C)O2	none
Cc1c(C(=O)NCCSCc2c(F)cccc2Cl)cnn1-c1ccc(Cl)cc1	PGC1a acetyl up inconclusive | Hep G6PC suppr inactive | PCK1 hep suppr inactive | Hep PGC-1a down inactive
CC(C)C(NC(=O)c1ccc(C(C)(C)C)cc1)C(=O)O (configuration not stated)	none
CN1OC(COC(=O)c2ccccc2)CC1c1ccccc1 (configuration not stated)	none
Nc1nnc(CC(=O)N/N=C/c2ccccc2OCc2ccc(F)cc2)s1	none
CCOc1ccccc1C(=O)NCCCCCC(=O)O	none
CC1CCCCC1NC(=O)C1CCN(C(=O)NC2CCCCC2)CC1 (configuration not stated)	none
O=C(NCC[C@@H]1CC[C@H](NS(=O)(=O)c2ccccc2)[C@@H](CO)O1)c1ccccc1F	none
